The source made the active and inactive calls. The rule behind the calls is not given here.

The subject of one data set is LNCaP. In words: Cytotoxicity against human LNCAP cells after 24 hrs by MTT assay. It is filed as functional, cell-based. The method, boiled down:
(§1)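 Human cancer cell lines were exposed to compound and cell viability was read at 24 h. IC50 values were calculated from the viability data. Mean ± SEM of at least four experiments, each run in triplicate.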
(Tetrazolium dyes change colour on reduction, which living cells bring about.)

Another data set concerns MCF7. In words: Cytotoxicity against human MCF7 cells expressing ER after 24 hrs by MTT assay. It is filed as functional, cell-based. To be noted: MCF7, 24 h. Summed up: as §1
The subject of data set [1] is Rattus norvegicus. In words: Antiinflammatory activity in rat assessed as reduction of carrageenan-induced paw volume at 0.56 mmol/kg after 1 to 3 hrs. The data set is classed as functional. (In the carrageenan paw model, swelling and tenderness develop within hours.)
The subject of a further data set is A549. As to the kind of experiment: Cytotoxicity against human A549 cells after 24 hrs by MTT assay. The data set is classed as functional, cell-based. Conditions: A549, 24 h. The method, boiled down: as §1
The subject of another data set is MIA PaCa-2. In words: Cytotoxicity against COX deficient human MIAPaCa2 cells after 24 hrs by MTT assay. It is filed as functional, cell-based. To be noted: MIA PaCa-2, 24 h. Summed up:
as §1

The subject of data set [2] is Rattus norvegicus. In words: Antiinflammatory activity in rat assessed as reduction of carrageenan-induced paw volume at 0.56 mmol/kg after 1 hr. The data set is classed as functional.
Another data set relates to HCT-15. As to the kind of experiment: Cytotoxicity against COX deficient human HCT15 cells after 24 hrs by MTT assay. The data set is classed as functional, cell-based. To be noted: HCT-15, 24 h. Summed up:
as §1

The test system of another data set is BXPC-3. In words: Cytotoxicity against human BxPC3 cells expressing COX1 and COX2 after 24 hrs by MTT assay. The data set is classed as functional, cell-based. Conditions: BXPC-3, 24 h. Summed up:
as §1

A further data set relates to SK-BR-3. In words: Cytotoxicity against ER deficient human SKBR3 cells after 24 hrs by MTT assay. It is filed as functional, cell-based. Conditions: SK-BR-3, 24 h. The method, boiled down:
as §1

For a further data set, the system named is MDA-MB-231. As to the kind of experiment: Cytotoxicity against ER deficient human MDA-MB-231 cells after 24 hrs by MTT assay. It is filed as functional, cell-based. Conditions: MDA-MB-231, 24 h. The method, boiled down: as §1
Data set [3] deals with Rattus norvegicus. As to the kind of experiment: Antiinflammatory activity in rat assessed as increase of carrageenan-induced TNFalpha level in plasma at 0.56 mmol/kg by ELISA. It is filed as functional.
The subject of a further data set is Jurkat. As to the kind of experiment: Cytotoxicity against human Jurkat cells expressing COX1 and COX2 after 24 hrs by MTT assay. It is filed as functional, cell-based. The method, boiled down:
as §1

The test system of another data set is SW480. As to the kind of experiment: Cytotoxicity against human SW480 cells expressing COX1 after 24 hrs by MTT assay. The data set is classed as functional, cell-based. Conditions: SW480, 24 h. Summed up: as §1
For data set [4], the system named is Rattus norvegicus. As to the kind of experiment: Antiinflammatory activity in rat assessed as reduction of carrageenan-induced paw volume at 0.56 mmol/kg after 6 hrs. The data set is classed as functional.
For data set [5], the system named is Rattus norvegicus. In words: Antiinflammatory activity in rat assessed as reduction of carrageenan-induced PGE2 level in paw exudates at 0.21 mmol/kg by […] (reference value: 82 +/- 2 pg/mg). The data set is classed as functional.
In data set [6] the test system is HT-29. In words: Cytotoxicity against human HT-29 cells expressing COX1 and COX2 after 24 hrs by MTT assay. It is filed as functional, cell-based. To be noted: HT-29, 24 h. Summed up:
as §1

Data set [7] relates to HT-29. In words: Ratio of aspirin IC50 to compound IC50 for human HT-29 cells expressing COX1 and COX2 after 24 hrs by MTT assay. It is filed as functional. Summed up: as §1
For data set [8], the system named is HT-29. In words: Cytotoxicity against human HT-29 cells expressing COX1 and COX2 assessed as lactate dehydrogenase release at 4 times IC50 after 2 to 8 hrs. The data set is classed as functional. Summed up:
(§2)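 HT-29 colon cancer cells were treated with several concentrations for 2, 4, 6, 8 or 24 h. Cytotoxicity was read as LDH release (%) relative to untreated controls.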

Data set [9] relates to Rattus norvegicus. As to the kind of experiment: Antiinflammatory activity in rat assessed as reduction of carrageenan-induced TNFalpha level in plasma at 0.52 mmol/kg by ELISA. It is filed as functional.
The species named for data set [10] is Rattus norvegicus. As to the kind of experiment: Antiinflammatory activity in rat assessed as reduction of carrageenan-induced paw volume measured after 6 hrs. It is filed as functional, organism-based.
The subject of data set [11] is HT-29. In words: Cytotoxicity against human HT-29 cells expressing COX1 and COX2 assessed as lactate dehydrogenase release at 4 times IC50 after 24 hrs. The data set is classed as functional. The method, boiled down: as §2
Data set [12] relates to HT-29. In words: Cytotoxicity against human HT-29 cells expressing COX1 and COX2 assessed as lactate dehydrogenase release at IC50 to 4 times IC50. It is filed as functional, cell-based. Conditions: TDE = time-dependent effect. Summed up:
as §2

For data set [13], the species on record is Rattus norvegicus. As to the kind of experiment: Antiinflammatory activity in rat assessed as reduction of carrageenan-induced COX2 expression in paw exudates by Western blot analysis. The data set is classed as functional, organism-based.
The subject of data set [14] is Rattus norvegicus. As to the kind of experiment: Antiinflammatory activity in rat assessed as reduction of carrageenan-induced paw volume at 0.21 mmol/kg after 1 hr. It is filed as functional.
The subject of data set [15] is HT-29. As to the kind of experiment: Cytotoxicity against human HT-29 cells expressing COX1 and COX2 assessed as lactate dehydrogenase release at IC50 after 2 to 8 hrs. The data set is classed as functional. Summed up: as §2
Data set [16] concerns Rattus norvegicus. In words: Antiinflammatory activity in rat assessed as reduction of carrageenan-induced COX1 expression in paw exudates at 0.21 to 0.52 mmol/kg by Western blot analysis. It is filed as functional, organism-based.
The test system of data set [17] is HT-29. In words: Cytotoxicity against human HT-29 cells expressing COX1 and COX2 assessed as lactate dehydrogenase release after 2 to 24 hrs. The data set is classed as functional, cell-based. Summed up: as §2
For data set [18], the system named is Rattus norvegicus. As to the kind of experiment: Antiinflammatory activity in rat assessed as reduction of carrageenan-induced PGE2 level in paw exudates at 0.52 mmol/kg by […] (reference value: 82 +/- 2 pg/mg). The data set is classed as functional.
Data set [19] relates to Rattus norvegicus. In words: In vivo drug metabolism in carrageenan treated rat assessed as increase of nitric oxide release in plasma by Griess reaction. The data set is classed as ADME, organism-based. Summed up:
(§3)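 Blood was collected at the end of the carrageenan paw edema study from rats given vehicle, the reference or the test compound (0.21 or 0.52 mmol/kg). Plasma NOx and H2S were quantified. Mean ± SEM, four rats per group.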
(Nitrite, measured by Griess reagent, commonly stands in for NO production.)

The subject of data set [20] is Rattus norvegicus. As to the kind of experiment: Antiinflammatory activity in rat assessed as reduction of carrageenan-induced paw volume at 0.21 mmol/kg after 6 hrs. The data set is classed as functional.
Data set [21] concerns Rattus norvegicus. As to the kind of experiment: In vivo drug metabolism in carrageenan treated rat assessed as increase of H2S release in plasma by […]. The data set is classed as ADME, organism-based. The method, boiled down:
as §3

Data set [22] deals with Rattus norvegicus. In words: Antiinflammatory activity in rat assessed as reduction of carrageenan-induced paw volume at 0.52 mmol/kg after 1 to 2 hrs. The data set is classed as functional.
Data set [23] relates to Rattus norvegicus. In words: Antiinflammatory activity in rat assessed as reduction of carrageenan-induced paw volume at 0.52 mmol/kg after 2 to 6 hrs. The data set is classed as functional.
Data set [24] has as its system Rattus norvegicus. As to the kind of experiment: Antiinflammatory activity in rat assessed as reduction of carrageenan-induced paw volume at 0.21 mmol/kg after 3 hrs. It is filed as functional.
Data set [25] relates to Rattus norvegicus. In words: Antiinflammatory activity in rat assessed as reduction of carrageenan-induced TNFalpha level in plasma at 0.21 mmol/kg by ELISA. The data set is classed as functional.

What is called IC50 is the concentration at which inhibition is half-maximal. Read a high IC50 as lower potency. In the case of `CC(=O)Oc1ccccc1C(=O)O` [ASPIRIN], the IC50 in the data set on LNCaP, in the data set with MCF7, in the data set on A549, with MIA PaCa-2, in the data set with HCT-15 and in the data set on BXPC-3 was more than 5000 µM each time. For the same compound, the half-maximal inhibitory concentration (IC50) in the data set with SK-BR-3, with MDA-MB-231, with Jurkat and in the data set on SW480 was more than 5000 µM in each case. Besides, the Activity in the data set with Rattus norvegicus [1] amounted to 0.35 mL; with Rattus norvegicus [2], 0.4 mL; in the data set with Rattus norvegicus [3], 200 pg/mL; in the data set with Rattus norvegicus [4], 0.35 mL; in the data set on Rattus norvegicus [5], 12 pg/mg.
As for `O=C(CCC(=O)Oc1ccccc1C(=O)Oc1ccc(-c2cc(=S)ss2)cc1)OCCCCO[N+](=O)[O-]`, the IC50 with HT-29 [6] turned out to be 0.08 µM; in the data set with LNCaP it was 0.1 µM; in the data set on MCF7, 0.07 µM; in the data set on A549, 0.12 µM; in the data set with MIA PaCa-2, 0.102 µM; in the data set with HCT-15, 0.09 µM. Moreover, the IC50 came out at 0.1 µM in the data set with BXPC-3; 0.088 µM with SK-BR-3; 0.085 µM with MDA-MB-231; 0.09 µM with Jurkat; 0.097 µM in the data set with SW480. The “Ratio IC50” value in the data set with HT-29 [7] is more than 60000.
Turning to `O=C(CCCO[N+](=O)[O-])Oc1ccccc1C(=O)Oc1ccc(-c2cc(=S)ss2)cc1`, the concentration for half-maximal inhibition (IC50) in the data set with HT-29 [6] came out at 0.048 µM; in the data set on LNCaP, 0.088 µM; in the data set with MCF7, 0.28 µM; with A549, 0.05 µM; with MIA PaCa-2 it was 0.047 µM; in the data set on HCT-15, 0.05 µM. Moreover, the IC50 with BXPC-3 is 0.057 µM; in the data set on SK-BR-3, 0.075 µM; in the data set with MDA-MB-231, 0.1 µM; in the data set with Jurkat it was 0.1 µM; in the data set on SW480 it was 0.06 µM. The Activity in the data set on HT-29 [8] was 1%; in the data set with Rattus norvegicus [9], 40 pg/mL; in the data set filed under Rattus norvegicus [10] it was “Dose-dependent effect”; with HT-29 [11], less than 10%; in the data set with HT-29 [12], “tde”; with Rattus norvegicus [14], 0.5 mL. For the same compound, the Activity was 0.5% with HT-29 [15]; “Dose-dependent effect” in the data set with HT-29 [17]; 21 pg/mg with Rattus norvegicus [18]; 0.4 mL with Rattus norvegicus [20]; 42 pg/mg with Rattus norvegicus [5]; 0.45 mL in the data set on Rattus norvegicus [22]. The results for the Activity in the data set on Rattus norvegicus [23], in the data set with Rattus norvegicus [24] and with Rattus norvegicus [25] were 0.35 mL, 0.6 mL and 55 pg/mL, respectively. For the same compound, the “Ratio IC50” value with HT-29 [7] worked out at 100000. Also, the inhibition entry in the data set filed under Rattus norvegicus [13] was “Dose-dependent effect”. In addition, the inhibition entry with Rattus norvegicus [16] was “Active”. Besides, the Drug metabolism result in the data set on Rattus norvegicus [19] and with Rattus norvegicus [21] was “Dose-dependent effect” in each case.
As to `NC(=S)c1ccc(OC(=O)c2ccccc2OC(=O)CCCO[N+](=O)[O-])cc1`, the 50% inhibitory concentration (IC50) came to 7.5 µM in the data set on HT-29 [6]; 4.3 µM with LNCaP; 5.7 µM in the data set on MCF7; 6.5 µM with A549; 4.8 µM in the data set on MIA PaCa-2; 5.9 µM with HCT-15. The half-inhibitory concentration (IC50) came to 5.5 µM with BXPC-3; 6.5 µM in the data set with SK-BR-3; 6 µM in the data set with MDA-MB-231; 7 µM with Jurkat; 5.3 µM with SW480. Further, in the data set on HT-29 [7], the “Ratio IC50” value is more than 600.
For the compound `O=C(CCCC[C@@H]1CCSS1)Oc1ccccc1C(=O)OCCCCO[N+](=O)[O-]`, the IC50 stood at 0.3 µM in the data set on HT-29 [6]; 0.5 µM in the data set with LNCaP; 0.28 µM in the data set on MCF7; 0.3 µM in the data set on A549; 0.8 µM with MIA PaCa-2; 0.52 µM with HCT-15. The half-inhibitory concentration (IC50) is 0.7 µM in the data set with BXPC-3; 0.55 µM in the data set on SK-BR-3; 0.8 µM with MDA-MB-231; 0.24 µM in the data set with Jurkat; 0.6 µM in the data set on SW480. Further, the “Ratio IC50” value in the data set with HT-29 [7] is given as more than 16000.

The record behind these values is ChEMBL document CHEMBL2046423, “NOSH-Aspirin: A Novel Nitric Oxide-Hydrogen Sulfide-Releasing Hybrid: A New Class of Anti-inflammatory Pharmaceuticals” (ACS Med Chem Lett, 2012).
